# MrgX1 PAM = human MrgX1 positive allosteric modulation, primary screen | Q96LB2 | MrgX1-HEK293, Fluo-4 calcium flux, FDSS; hits give high values | B-score at 10 µM | 310,000 tested, 0.63% active | AID 588675;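 active = plate-corrected calcium response at least 3 library SD above typical, normal starting fluorescence, not activating the receptor alone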;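 note: compound read alongside a low EC10 to EC30 dose of BAM8-22 agonist; peak minus trough fluorescence over baseline measured at the second addition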
# Target sequence (Q96LB2 whole entry, looked up): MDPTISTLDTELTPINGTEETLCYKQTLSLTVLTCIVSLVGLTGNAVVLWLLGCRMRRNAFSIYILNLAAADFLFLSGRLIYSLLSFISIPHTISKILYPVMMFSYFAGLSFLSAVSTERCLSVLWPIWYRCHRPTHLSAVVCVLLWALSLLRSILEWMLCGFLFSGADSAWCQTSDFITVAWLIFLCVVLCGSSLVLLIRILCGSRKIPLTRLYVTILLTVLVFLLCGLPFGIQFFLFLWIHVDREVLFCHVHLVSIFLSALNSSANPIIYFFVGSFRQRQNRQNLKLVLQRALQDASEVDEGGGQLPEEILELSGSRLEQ
# RGS4 pot = RGS4 potentiation or activation | HEK293 M3R/inducible RGS4, carbachol calcium flux Fluo4; hits give low values | B-score at 10 µM | 310,000 tested, 0.92% active;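 active = B-score of the integrated calcium signal more than 4 SD below the library mean, with starting fluorescence not abnormally high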;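 note: negative B-score means reduced calcium response which marks RGS4 activation or potentiation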
#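 Assay system: Inducible-RGS4 HEK293 cells carrying M3 receptor | Schedule: Compound preincubation 20 min at room temperature before agonist | Signal: Kinetic calcium fluorescence imaging with Fluo4-AM dye, 2 µM | Read-out basis: B score from integrated fluorescence ratio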
# MrgX1 ag = human MrgX1 receptor agonism, primary screen | 310,000 tested, 0.44% active | MrgX1-HEK293 cells, Fluo-4 calcium fluorescence, agonist mode; hits give high values | Q96LB2 | B-score at 10 µM;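 active = calcium response B-score plate-corrected fluorescence ratio at least 3 library SD, with starting fluorescence B-score inside 5 SD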
#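 Material: MrgX1-expressing HEK293 cells; input: 15,000 cells per well; doses: test compound given as first of three sequential additions; schedule: overnight plating before 1 h dye loading; technique: Fluo-4 NW calcium-flux fluorescence, kinetic read; evaluation: baseline-normalised fluorescence change ratio, B-scored; control set: plate-wise positive and negative controls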
# RGS4 block = human RGS4 inhibition. HEK293 M3R/RGS4 inducible, Fluo-4 calcium flux; hits give high values; triggered by carbachol at its EC20. B-score at 10 µM. 310,000 tested, 0.45% active. AID 463165;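 active = B-score, a plate-corrected calcium signal, over three deviations above library mean, with baseline fluorescence within five deviations of library mean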;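 note: RGS4 expression induced by doxycycline in cells with stable M3 receptor; B-score is computed from the integrated fluorescence ratio over baseline after carbachol; higher B-score means a larger calcium signal and so more RGS4 inhibition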
# Target sequence (P49798 whole entry, looked up): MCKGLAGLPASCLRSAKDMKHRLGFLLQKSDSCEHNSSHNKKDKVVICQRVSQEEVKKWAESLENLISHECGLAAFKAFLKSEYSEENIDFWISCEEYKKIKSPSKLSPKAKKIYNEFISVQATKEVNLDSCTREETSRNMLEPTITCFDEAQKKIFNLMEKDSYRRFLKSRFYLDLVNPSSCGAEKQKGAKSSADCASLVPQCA
# MrgX1 antagonist = blocks BAM8-22 activation of human MrgX1 receptor; Q96LB2; MRGX1-HEK293 calcium flux, Fluo-4, BAM8-22 antagonism; hits give low values; B-score at 10 µM; 310,000 tested, 1.3% active;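 active = calcium-response B-score plate-corrected more than 3 library SD below zero, starting fluorescence within 5 deviations, no agonist response on first addition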;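 note: peak minus trough fluorescence over baseline after final BAM8-22 challenge near maximal dose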
# RGS4 inh valid = RGS4 inhibitor validation | calcium response, % at 10 µM | HEK293 M3R/RGS4, carbachol calcium Fluo-4 fluorescence; carbachol added at its EC20; 0 = buffer wells, 100 = carbachol control | 1,700 tested, 65% active | shares compounds with RGS4 block | AID 492999;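 active = duplicate-averaged calcium response above the buffer-only control mean plus 5 SD of those controls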;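 note: integrated fluorescence ratio F max minus min over baseline F0; higher response in RGS4-induced cells means RGS4 inhibition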
# RGS4 uninduced = checks RGS4 inhibitor effects in non-induced HEK293 M3R cells. activity (percent), % at 10 µM. shares compounds with RGS4 block. 1,900 tested, 20% active. carbachol calcium Fluo-4; submaximal (EC20) carbachol stimulus; buffer wells 0%, carbachol control wells 100%; call rule not given here;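 note: RGS4 induction absent so cells express M3R without RGS4; higher means more calcium signal and flags a non-specific hit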
# RGS4 inh ctr2 = second counter-screen for RGS4 inhibitors: non-induced cells without carbachol; shares compounds with RGS4 block; calcium response (agonist-mode artifact), % at 10 µM; 1,900 tested, 22% active; AID 493001; HEK293 M3R/RGS4 non-induced, Fluo-4 calcium, no carbachol; normalised: buffer wells 0%, carbachol wells 100%;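 active = duplicate-averaged calcium rise in uninduced cells above buffer wells' mean plus 5 SD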
# The depositor's hits bear a star; i = inactive; . = not tested or not shown. This is a sample that favours compounds with a hit; in the whole collection about 3.5% have one here.
SMILES,MrgX1 PAM,RGS4 pot,MrgX1 ag,RGS4 block,MrgX1 antagonist,RGS4 inh valid,RGS4 uninduced,RGS4 inh ctr2
CCN(CC)C(=O)Cn1c(=O)n(CC(=O)N2CCCCC2)c(=O)c2sccc21,i,i,i,17.2*,i,i,i,i
Nn1c(Nc2ccccc2)nc2sc3c(c2c1=O)CCC3,.,i,.,4.83*,.,13.5%*,i,i
COC(=O)CCCC1=CC2=C(c3ccccc3)C(=O)C(C)(OC(=O)C3CCCC3)C(=O)C2=CN1C1CC1 (stereo unspecified),i,i,i,i,i,.,.,.
CSc1ccc(CN(C)CC(=O)NCCc2ccccc2)cc1,i,i,i,i,i,.,.,.
COCCCC1CCN(C(=O)C2CCC(=O)N(CCc3cccc(F)c3)C2)CC1 (stereo unspecified),i,i,i,i,i,.,.,.
CCOC(=O)c1c(-c2ccccc2Cl)csc1NC(=O)c1cc(S(=O)(=O)N2CCOCC2)ccc1C,i,i,i,i,i,.,.,.
COc1cccc(CN(C)C(=O)c2cc(COc3c(F)cccc3F)on2)c1,i,i,i,i,i,.,.,.
COc1ccc(CNC(=O)C(C)Cc2ccccc2)cc1O (stereo unspecified),i,i,i,i,i,.,.,.
CCOC(=O)[C@@H]1[C@H]2COc3cc(OC)ccc3[C@@H]2N2C(=O)N(c3ccc(Cl)cc3)C(=O)[C@]12C,i,i,i,i,i,i,i,i
O=C(Cc1c[nH]c2ccccc12)NCc1ccccc1F,i,i,i,i,i,.,.,.
OCCOCCn1c(C(CO)Nc2nc(-c3cccc(Br)c3)cs2)nc2ccccc21 (stereo unspecified),i,i,i,i,i,.,i,7.5%*
CCOc1ccnc2c1c(=O)n(Cc1cc(OC)cc(OC)c1)c(=O)n2C,i,i,i,i,i,.,.,.
Cc1cc(C)c2nc(NNC(=O)c3ccc(S(=O)(=O)N4CCc5ccccc5C4)cc3)sc2c1,i,i,i,6.49*,i,11.0%*,i,i
CCOc1ccc(OCC(=O)OCC(=O)N(CC(C)C)c2c(N)n(Cc3ccccc3)c(=O)[nH]c2=O)cc1,i,i,i,i,i,.,.,.
O=C(O)CCCN1C(=O)/C(=C\C(Cl)=C\c2ccccc2)SC1=S,i,i,i,14.8*,i,44.5%*,i,i
COc1ccc([C@@H](C)NC(=O)c2ccc3oc(C(C)C)nc3c2)cc1,i,i,i,i,i,.,.,.
COc1ccc(C)cc1S(=O)(=O)N1CCCC(C(=O)N2CCOCC2)C1 (stereo unspecified),i,i,i,i,i,i,i,i
N#C/C(=C\c1cccc([N+](=O)[O-])c1)c1nnc2n1CCCCC2,i,i,i,6.06*,i,15.5%*,i,i
CC1=NN(c2ccc(F)cc2)C(=O)C1C(c1cccc(O)c1)c1c(C)[nH]n(-c2ccc(F)cc2)c1=O (stereo unspecified),i,i,i,9.66*,i,13.0%*,i,i
CCCC(=O)Oc1ccc(C2NC(=O)c3ccccc3O2)cc1 (stereo unspecified),i,i,i,i,i,.,.,.
CCOC(=O)c1c(C)nc(C)c(C(=O)OCC)c1-c1ccco1,i,i,i,i,i,.,.,.
CCCCn1c(N)c(N(CCOC)C(=O)c2ccc3c(c2)C(=O)N(c2ccccc2C)C3=O)c(=O)[nH]c1=O,i,i,i,i,i,.,.,.
COc1cc2nc(N(CCN(C)C)C(=O)c3ccc4ccccc4c3)sc2cc1OC,i,i,i,i,i,.,.,.
CCOc1ccc(S(=O)(=O)N(CC)CC)cc1NC(=O)CSCc1c(C)noc1C,i,i,i,i,i,.,.,.
O=C(NNC(=S)NC1CCCCC1)c1sc2ccccc2c1Cl,i,i,i,i,i,.,.,.
SMILES,MrgX1 PAM,RGS4 pot,MrgX1 ag,RGS4 block,MrgX1 antagonist,RGS4 inh valid,RGS4 uninduced,RGS4 inh ctr2
CC(=O)C1=C(C)OC(N)=C(C#N)C1c1cc2cccc(C)c2nc1Cl (stereo unspecified),i,i,i,6.84*,i,21.5%*,33.5%*,i
Cc1nnc(NC(=O)c2ccc(C)c(S(=O)(=O)N3CCOCC3)c2)s1,i,i,i,i,i,.,.,.
CN(C)/N=C/C=C1\CCC/C(=C\c2ccc(F)c(F)c2)C1=O,i,i,i,23*,i,8.5%*,i,i
Cc1noc(NS(=O)(=O)c2ccc(NC(=O)c3nn(-c4ccccc4)ccc3=O)cc2)c1C,i,i,i,i,i,i,i,i
Cc1noc(NS(=O)(=O)c2ccc(N/C=C\C(=O)c3ccc(Br)cc3)cc2)c1C,i,i,i,6.7*,i,14.0%*,i,i
Cc1[nH]c2ccccc2c1/C=N/Nc1nc(N2CCCCC2)nc(N2CCCCC2)n1,i,i,i,11.3*,i,38.0%*,63.0%*,i
NC(=O)c1ncc(C(F)(F)F)cc1Oc1ccc(C(F)(F)F)cc1,i,i,i,i,i,.,.,.
CCCC1(C)Nc2ccccc2-c2nc3ccccc3n21 (stereo unspecified),i,i,i,i,i,.,.,.
CCN(Cc1ccccc1)C(=O)Cn1c(=O)n(CC(=O)N2CCCCC2)c(=O)c2sccc21,i,i,i,i,i,.,43.5%*,i
CCCOc1ccc(NC(=O)c2c(-c3ccccc3)noc2C)cc1,i,i,i,i,i,.,.,.
COC(=O)c1cc(=O)n(Cc2ccco2)c(=Nc2ccc(F)cc2)s1,i,i,i,6.07*,i,15.0%*,44.5%*,i
COc1ccc(C(=O)OCCOc2cccc(Cl)c2)cc1S(=O)(=O)N1CCOCC1,i,i,i,i,i,.,.,.

# Bioassay records: PubChem BioAssay, Johns Hopkins Ion Channel Center
